Reference: ChEMBL document CHEMBL4765368, “Structure guided design and synthesis of furyl thiazolidinedione derivatives as inhibitors of GLUT 1 and GLUT 4, and evaluation of their anti-leukemic potential” (Eur J Med Chem, 2020)
pIC50: −log10 of the molar value.

Experiments:
[1] = biological target: Histone deacetylase 4 (Homo sapiens) (UniProt P56524); assay: (§1) Inhibition of recombinant human N-terminal GST-tagged HDAC4 (627 to end residues) expressed in baculovirus infected Sf9 insect cells assessed as residual activity at 50 uM using Boc-Lys(trifluoroacetyl)-AMC as substrate preincubated for 60 mins followed by substrate addition and measured after 60 mins by fluorescence assay relative to control; settings: time 120.0 min
Histone deacetylase 4 (Homo sapiens), sequence (P56524 whole entry): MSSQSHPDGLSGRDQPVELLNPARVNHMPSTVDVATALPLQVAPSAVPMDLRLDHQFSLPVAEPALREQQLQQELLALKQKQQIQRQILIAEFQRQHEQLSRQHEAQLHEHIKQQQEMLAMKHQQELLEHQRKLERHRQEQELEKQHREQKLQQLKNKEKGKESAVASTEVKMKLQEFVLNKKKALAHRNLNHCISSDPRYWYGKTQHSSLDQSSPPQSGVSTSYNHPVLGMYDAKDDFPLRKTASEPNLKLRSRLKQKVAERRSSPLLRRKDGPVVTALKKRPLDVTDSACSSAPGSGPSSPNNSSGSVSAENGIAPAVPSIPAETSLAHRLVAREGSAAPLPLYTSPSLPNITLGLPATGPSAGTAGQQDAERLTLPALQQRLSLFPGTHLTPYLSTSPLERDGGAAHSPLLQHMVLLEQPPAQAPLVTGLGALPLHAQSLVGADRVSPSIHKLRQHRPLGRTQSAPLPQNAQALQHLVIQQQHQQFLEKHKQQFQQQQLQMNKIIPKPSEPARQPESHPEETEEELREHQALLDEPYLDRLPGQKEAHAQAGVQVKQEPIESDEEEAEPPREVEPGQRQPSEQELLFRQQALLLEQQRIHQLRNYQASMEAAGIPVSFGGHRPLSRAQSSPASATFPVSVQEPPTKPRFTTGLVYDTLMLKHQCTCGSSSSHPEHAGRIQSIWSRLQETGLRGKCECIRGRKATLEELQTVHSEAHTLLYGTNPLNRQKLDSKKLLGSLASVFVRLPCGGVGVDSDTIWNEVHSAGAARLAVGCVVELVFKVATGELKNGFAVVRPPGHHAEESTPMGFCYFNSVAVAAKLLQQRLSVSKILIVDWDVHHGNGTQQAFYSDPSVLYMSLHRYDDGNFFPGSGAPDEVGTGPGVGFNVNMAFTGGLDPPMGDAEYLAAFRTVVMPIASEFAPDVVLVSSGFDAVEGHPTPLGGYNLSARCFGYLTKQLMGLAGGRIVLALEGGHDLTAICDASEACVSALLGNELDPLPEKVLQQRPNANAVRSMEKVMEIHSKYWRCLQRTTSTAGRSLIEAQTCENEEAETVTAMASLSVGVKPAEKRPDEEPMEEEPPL

HS27 = assay: Cytotoxicity against human HS27 cells assessed as reduction in cell viability measured after 48 hrs by Hoechst 33342/propidium iodide staining based imaging analysis; settings: hs27, 48 h
Method in brief: (§2)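 Cells were seeded at 10,000 per well (HS-27 at 3,000) in 10% FBS RPMI (leukemic lines) or DMEM (MDA-MB-231, HS-27). Compound in DMSO (1% v/v final) at 0.5–100 µM for 48 h. Hoechst 33342 and PI were added 2 h before automated imaging; dead cells were co-stained. Quadruplicates. CC50 was taken by linear interpolation between the two concentrations nearest 50% death.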

CCRF-CEM = assay: Cytotoxicity against human CCRF-CEM cells assessed as reduction in cell viability measured after 48 hrs by Hoechst 33342/propidium iodide staining based imaging analysis; type: functional; method in brief: as §2
[2] = biological target: T1, Solute carrier family 2, facilitated glucose transporter member 4 (Homo sapiens) (UniProt P14672); assay: Inhibition of transport activity of human GLUT4 expressed in hexose transporter deficient […] erg4 yeast cells assessed as reduction in transporter-mediated [14C]-hexose uptake into cells at 100 uM measured after 10 mins by scintillation counting method relative to control; type: cell-based
T1 sequence (whole entry): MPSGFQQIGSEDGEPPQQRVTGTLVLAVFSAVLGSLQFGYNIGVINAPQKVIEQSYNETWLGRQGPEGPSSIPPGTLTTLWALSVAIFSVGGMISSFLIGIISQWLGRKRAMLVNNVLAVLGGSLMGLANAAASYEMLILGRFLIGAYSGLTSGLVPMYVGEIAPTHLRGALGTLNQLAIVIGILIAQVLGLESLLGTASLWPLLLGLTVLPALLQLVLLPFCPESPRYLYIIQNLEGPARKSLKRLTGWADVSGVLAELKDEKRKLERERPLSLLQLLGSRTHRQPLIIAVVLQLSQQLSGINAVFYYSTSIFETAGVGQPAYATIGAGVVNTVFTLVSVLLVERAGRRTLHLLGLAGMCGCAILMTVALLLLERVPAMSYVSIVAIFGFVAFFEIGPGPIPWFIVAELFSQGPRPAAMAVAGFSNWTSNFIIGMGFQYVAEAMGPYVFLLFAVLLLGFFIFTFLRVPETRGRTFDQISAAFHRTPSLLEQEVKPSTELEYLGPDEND
Method in brief: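 The hxt0 yeast strain expressing one human GLUT was grown at 30 °C and resuspended in PBS pH 7.4 at OD600 ~10. Uptake was started with 14C-glucose at 5 mM final (GLUT1, GLUT4) or 14C-fructose at 10 mM final (GLUT5). It was quenched after 10 min with ice-cold 0.1 M KPi/0.1 M LiCl pH 5.5, filtered and counted by scintillation. Compound at 100 μM with 1% DMSO; DMSO control and phloretin 200 μM (GLUT1/4) or MSNBA 100 μM (GLUT5) as references. Triplicates.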

[3] = biological target: T2, Solute carrier family 2, facilitated glucose transporter member 4 (Homo sapiens, UniProt P14672); assay: Inhibition of transport activity of human GLUT4 expressed in hexose transporter deficient W4000fgy1 erg4 yeast cells assessed as reduction in transporter-mediated [14C]-hexose uptake into cells measured after 10 mins by scintillation counting method; type: cell-based
T2 sequence (P14672 whole entry): T1 sequence (whole entry)
Method in brief: (§3)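 GLUT1 (VW4000fgy1) or GLUT4 (VW4000fgy1erg4) hxt0 yeast were grown on maltose and then glucose and resuspended in PBS pH 7.4 at OD600 ~10. Compound was used at 0.1–100 μM, final 1% DMSO. Uptake of 5 mM 14C-glucose over 10 min was stopped with ice-cold quench buffer, filtered and counted by scintillation. IC50 was taken from dose-response curves of three independent measurements.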

KCL-22 = assay: Cytotoxicity against human KCL-22 cells assessed as reduction in cell viability measured after 48 hrs by Hoechst 33342/propidium iodide staining based imaging analysis; type: functional; method in brief: as §2
[4] = Selectivity index, ratio of CC50 for human HS27 cells to CC50 for human CCRF-CEM cells
Method in brief: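 Ratio of HS-27 CC50 to CCRF-CEM CC50. Both came from Hoechst/PI differential nuclear staining imaging after 48 h exposure to 0.5–100 µM, in quadruplicate, with 10,000 CEM or 3,000 HS-27 cells/well. Each CC50 was estimated by linear interpolation between the two concentrations nearest 50% cell death.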

[5] = biological target: T3, Histone deacetylase 8 (Homo sapiens) (UniProt Q9BY41); assay: as §1, with “His6/SUMO-tagged HDAC8” for “N-terminal GST-tagged HDAC4 (627 to end residues)”, “Escherichia coli (BL21) DE3 pLysS” for “baculovirus infected Sf9 insect cells”; settings: time 120.0 min
T3 sequence (whole entry): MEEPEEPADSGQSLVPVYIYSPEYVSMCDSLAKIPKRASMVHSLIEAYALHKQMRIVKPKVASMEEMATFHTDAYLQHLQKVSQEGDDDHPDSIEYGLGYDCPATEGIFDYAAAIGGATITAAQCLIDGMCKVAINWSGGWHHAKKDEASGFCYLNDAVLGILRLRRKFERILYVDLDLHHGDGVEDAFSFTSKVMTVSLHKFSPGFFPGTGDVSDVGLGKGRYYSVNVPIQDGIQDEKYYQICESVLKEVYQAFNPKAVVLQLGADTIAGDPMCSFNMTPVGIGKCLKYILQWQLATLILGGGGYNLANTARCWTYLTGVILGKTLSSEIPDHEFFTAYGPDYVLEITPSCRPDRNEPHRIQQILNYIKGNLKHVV
Method in brief: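 20 μM Boc-Lys(trifluoroacetyl)-AMC was then added for 60 min at 30 °C, the reaction stopped with 1.7 μM SATFMK and developed with 0.4 mg/ml trypsin, and AMC fluorescence read at Ex 350/Em 450 nm. Triplicates; percent relative activity.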

[6] = biological target: T4, Solute carrier family 2, facilitated glucose transporter member 1 (Homo sapiens, UniProt P11166); assay: Inhibition of transport activity of human GLUT1 expressed in hexose transporter deficient VW4000fgy1 yeast cells assessed as reduction in transporter-mediated [14C]-hexose uptake into cells measured after 10 mins by scintillation counting method; type: cell-based; method in brief: as §3
T4 sequence (P11166 whole entry): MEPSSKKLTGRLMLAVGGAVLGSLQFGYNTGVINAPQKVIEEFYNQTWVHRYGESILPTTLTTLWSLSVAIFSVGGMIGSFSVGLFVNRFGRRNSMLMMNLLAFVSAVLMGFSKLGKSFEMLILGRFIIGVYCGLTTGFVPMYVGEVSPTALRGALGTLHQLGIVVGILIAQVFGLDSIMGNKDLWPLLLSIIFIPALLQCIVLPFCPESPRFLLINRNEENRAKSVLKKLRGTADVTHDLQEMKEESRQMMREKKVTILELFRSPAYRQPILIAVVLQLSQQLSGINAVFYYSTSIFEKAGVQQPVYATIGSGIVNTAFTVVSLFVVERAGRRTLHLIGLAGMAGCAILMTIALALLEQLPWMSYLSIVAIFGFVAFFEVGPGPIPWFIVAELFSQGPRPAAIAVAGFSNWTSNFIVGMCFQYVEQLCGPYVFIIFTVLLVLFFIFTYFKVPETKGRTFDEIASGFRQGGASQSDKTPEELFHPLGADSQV

Compound | Activity [1] [%] | CC50 (HS27) [µM] | CC50 (CCRF-CEM) [µM] | inhibition [2] [%] | pIC50 [3] | CC50 (KCL-22) [µM] | Selectivity Index [4] | Activity [5] [%] | pIC50 [6]
O=C(CN1C(=O)S/C(=C/c2ccco2)C1=O)Nc1nc2ccccc2s1 | > 50 | 44 | 1.7 | > 50 | 5.17 | 15.3 | > 25.8 | > 50 | 4.94
O=C(CN1C(=O)S/C(=C/c2ccco2)C1=O)Nc1ccc(Cl)c(Cl)c1 | > 50 | > 100 | 7.8 | > 50 | 3.82 | 72.2 | > 12.8 | > 50 | 4.83
